Laboratory results from ChEMBL document CHEMBL4513216, “Probing the Open Global Health Chemical Diversity Library for Multistage-Active Starting Points for Next-Generation Antimalarials” (ACS Infect Dis, 2020).

Experiment: Toxicity liver stage against HepG2, at 10uM
Assay type: cell-based
Parameters: test concentration 10 uM, cell line HepG2-A16-CD81EGFP
Conditions: human, HepG2-A16-CD81EGFP cells; read-out: INHIBITION
In short: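 Uninfected HepG2-A16-CD81EGFP cells, 3 × 10^3 per well, 1536-well, plated on prespotted compound at 10 μM final, parasite-free screening media added to match infected plates; puromycin 10 μM positive, DMSO 0.5% negative; run in parallel with 48 h PbLuc assay at 37 °C, 5% CO2; viability by CellTiter-Glo luminescence, normalized to controls.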

| SMILES | cytotoxicity at 10 µM [%] |
| --- | --- |
| O=C(Cc1cccnc1)N1C[C@@H]2CC[C@H]1CN(Cc1ccc(F)cc1)C2 | 4.54 |
| Cc1nn(C)c(N2CCOCC2)c1CNC(C)c1ccccn1 (stereo unspecified) | -10.7 |
| O=C(C1CCCN(Cc2ccccc2)C1)N1CCc2sccc2C1 (stereo unspecified) | 2.41 |
| COc1cccc(S(=O)(=O)N2CCN(C)[C@@H]3CS(=O)(=O)C[C@@H]32)c1 | -9.6 |
| NC1(c2nc(-c3ccccc3)cc(=O)[nH]2)CCCC1 | 1.47 |
| O=C(CC1CCCC1)NCCS(=O)(=O)N1CCN(c2ccccn2)CC1 | 0.766 |
| COc1ccc(C(=O)O)cc1-c1cccc2c1CCNC2 | 0.979 |
| CN(Cc1ccccn1)c1nccc(N2CCN[C@H]3CS(=O)(=O)C[C@H]32)n1 | 10.5 |
| COc1ccccc1CNc1ncnc2c1NC(=O)CN2 | 11.3 |
| CC[C@@H](C)[C@@H](N)C(=O)Nc1cccc(-c2cnc(N(C)CCO)nc2)c1 | -5.89 |
| COc1ccc(F)cc1S(=O)(=O)N1CCC(OC)CC1 | -3.97 |
| COCCN1CCn2cc(CNC(=O)C3CCC3)nc2C1 | 3.68 |
| CNC(=O)[C@@H]1C[C@@H](n2cc(-c3ccc(Cl)cc3)nn2)CN1 | -3.95 |
| CCN(CC)C(=O)Cn1cc(C(=O)NCCc2nc(C)c(C)s2)nn1 | 2.22 |
| CCc1ncncc1C(=O)N1CCN(Cc2cscn2)CC1 | 0.512 |
| Cc1nc2n(n1)CC(NCc1c(Cl)ccc3cccnc13)CC2 (stereo unspecified) | 0.0383 |
| O=C(Cc1ccc2c(c1)OCCO2)N1CCN(c2cnccn2)CC1 | -11.8 |
| CC(=O)c1cn(CCC(=O)NCCC(=O)O)c2ccccc12 | 7.13 |
| c1ccc2c(c1)CCN2c1nc(N2CCOCC2)c2nn[nH]c2n1 | -3.29 |
| O=C1N(Cc2cccc(Cl)c2)CCC12CCCNC2 (stereo unspecified) | -16.5 |
| O=S(=O)(C1CC1)N1CCn2c(Cn3cncn3)cnc2C1 | 12.2 |
| COc1ccc(C2CCCN2c2ccnc(C)c2Cl)c(OC)c1 (stereo unspecified) | 28.4 |
| CCc1nsc(N2CCCN(C(=O)COc3ccccc3)CC2)n1 | -1.74 |

| SMILES | cytotoxicity at 10 µM [%] |
| --- | --- |
| Cc1cc(CCC2CN(CC3(O)CCCCC3)CCO2)ncn1 (stereo unspecified) | 2.97 |
| CCN(C(=O)NCCc1cccc(F)c1F)C(C)CS(C)(=O)=O (stereo unspecified) | 11.9 |
| O=C1COc2cc(C(=O)NCc3ccc(Cl)s3)ccc2N1 | 1.55 |
| CN1CCN(Cn2nc(-c3cccs3)ccc2=O)CC1 | 2.63 |
| CC(C)(C)C(=O)NCC(=O)NC1CC(c2cccc(Cl)c2)C1 (stereo unspecified) | -1.72 |
| Cc1nc(C)n(CC2CCCN(Cc3ccc4c(c3)OCCO4)C2)n1 (stereo unspecified) | -18.9 |
| CC(=O)N1CCCC1c1nccnc1Nc1cccc(C)n1 (stereo unspecified) | 1.31 |
| CCN(CCc1nccs1)C(=O)c1ncoc1C | 11.3 |
| Cc1cnn(CC2CN(Cc3ccc(-n4cccn4)cc3)CCO2)c1 (stereo unspecified) | -0.674 |
| Cc1cc2c(N)nc(=O)n(CC(=O)Nc3cccc(Cl)c3)c2s1 | -3.14 |
| Cc1ccc(N2CCCN(C(=O)CCCn3ccnc3C)CC2)nn1 | -3.83 |
| CC(C(=O)N1CCOCC1)S(=O)(=O)Cc1nc(C(C)(C)C)no1 (stereo unspecified) | -3.82 |
| CCOc1ccc(NC(=O)NCCCN(C)S(C)(=O)=O)cc1C | 2.79 |
| Cc1nn(C)c2ncc(CN3CCN(c4ncccn4)CC3)cc12 | -0.234 |
| COCCN(C)C(C(=O)O)c1ccc(Cl)c(F)c1 (stereo unspecified) | -2.46 |
| Cc1cnc(N2CCCC(c3ccccc3)C2)nc1-c1ccnn1C (stereo unspecified) | -1.18 |
| Cn1cc(CN2CC[C@H]3CO[C@H](CNc4ncccn4)[C@H]3C2)cn1 | -15.6 |
| O=C(Cn1cnc(NC(=O)CC2CCCC2)n1)NCc1ccccc1 | -4.1 |
| CCOC(=O)[C@H]1[C@@H](O)C(=O)N(C)C12CCN(C(=O)OC)CC2 | -0.817 |
| Cc1cnc(NC(=O)c2csc(NCC(C)C)n2)s1 | 34.4 |
| O=C1CC2(CCN(CC3CC3)CC2)CN1Cc1cc(F)cc(F)c1 | 2.34 |
| CC(C)c1nccn1C1CCCN(C(=O)c2ccc3nncn3c2)C1 (stereo unspecified) | -5.53 |
| COc1ccc2c3c1CN(C(=O)N(C)C)CC3=CC(C)(C)CO2 | 5.21 |

| SMILES | cytotoxicity at 10 µM [%] |
| --- | --- |
| N#Cc1ccc(OC2CCN(C(=O)c3cncc(Br)c3)CC2)nc1 | 3.05 |
| CC(C)c1cc(C(=O)N2CCOCC2CC(=O)c2ccco2)nn1C (stereo unspecified) | 5.52 |
| CCOc1cc(C)nc(N2CCN(C(=O)C(C)NC(C)=O)CC2)n1 (stereo unspecified) | -4.41 |
| O=C(O)[C@H]1OCC(=O)N(Cc2cccc(Cl)c2)[C@@H]1c1ccccc1 | 7.35 |
| Cc1ccc(N2CC[C@@H]3CN(Cc4c[nH]cn4)C[C@@H]3C2)nn1 | 7.43 |
| Cc1ccccc1-c1cncc(C2CCN(C3CCOCC3)CC2)n1 | -2.81 |
| COCc1cc(N2CCN(c3ccc(Cl)cn3)CC2)n2nccc2n1 | 8.89 |
| Nc1nnnn1NCc1cccc2ccccc12 | 10.4 |
| Cc1ccnc(NCc2cn3nc(C)sc3n2)n1 | -0.449 |
| Cc1nc(CCNC(=O)C2CC(=O)N(C(C)C)C2)cs1 (stereo unspecified) | 14.9 |
| CCOc1cc(CNCCCn2ccnc2)cc(Cl)c1OCC | 1.82 |
| COCc1ccccc1CNC(=O)CNc1ccccc1C(C)=O | 3.49 |
| Cc1ccc(S(=O)(=O)N2C[C@H](C3CC3)[C@@H](N)C2)cc1F | -3.25 |
| Cc1nnc2n1CCN(CCCS(=O)(=O)c1ccccc1)C2 | -11.2 |
| COCc1nc(CNC2CCCc3c2cnn3C(C)(C)C)cs1 (stereo unspecified) | -1.62 |
| NC(=O)CN1CC2(CCC1=O)CCN(Cc1ccc(Cl)c(F)c1)CC2 | -5 |
| Cc1nc(N2CCOCC2)sc1C(=O)NCC(C)(C)N1CCCCC1 | 5.7 |
| COc1ncccc1CNc1snc(Cl)c1C#N | 10.2 |
| COCC(=O)N1CC[C@H]2C[C@@H](c3nnc(C4CC4)o3)O[C@@H]2C1 | -6.77 |
| c1cnc(NC[C@H]2OC[C@@H]3CCN(Cc4ccncc4)C[C@@H]32)nc1 | -4.61 |
| c1ccc(CNC[C@H]2Cn3ccnc3CO2)cc1 | -5.25 |
| N#Cc1ccc(CN2CCCCC2Cn2cncn2)c(F)c1 (stereo unspecified) | -1.34 |
| Cc1cc(C2CCCN(Cc3ncc(C)o3)C2)n[nH]1 (stereo unspecified) | 4.63 |

| SMILES | cytotoxicity at 10 µM [%] |
| --- | --- |
| NC(=O)C1CCCN1Cc1ccccc1NC(=O)Cc1cccc(F)c1 (stereo unspecified) | 7.31 |
| Cc1cccc(C(=O)N2CCC3(CC(C(=O)N(C)C(C)C)=NO3)C2)c1 (stereo unspecified) | -127 |
| Cn1cc(CN2CCCC(CCc3c(F)cccc3F)C2)cn1 (stereo unspecified) | -7.55 |
| Cc1cnn(CC2CCCCN2C(=O)c2c(C)noc2C)c1 (stereo unspecified) | -7.26 |
| Fc1cccc(-n2ccc(CN3CCCCC3Cn3cncn3)n2)c1 (stereo unspecified) | -3.81 |
| CN(C1CCc2ccccc2C1)S(C)(=O)=O (stereo unspecified) | -3.78 |
| Cc1ccc(OC2(C(=O)O)CCN(C(=O)c3cc(C)oc3C)CC2)cn1 | 0.0255 |
| N#CCCN(CC1CCOC1)S(=O)(=O)c1c(F)cccc1Cl (stereo unspecified) | -2.58 |
| Nc1ccc(-c2cnc(C3CCCN3)cn2)cn1 (stereo unspecified) | 2.19 |
| CN1CCN(c2ccccc2NC(=O)NCCc2ccc(O)cc2)CC1 | -0.37 |
| c1csc(CN2CCCN(c3ncnc4[nH]ccc34)CC2)c1 | 5.51 |
| Cc1nn(C)c(C)c1CC(=O)NCc1cccnc1N1CCOCC1 | -139 |
| CC(=O)Nn1c(C)cc(CN2CCC(c3ccncc3)CC2)c1C | 4.61 |
| CC(C)(NC(=O)c1ccc(-c2ccc(F)cc2)s1)C(N)=O | -4.05 |
| OCCN1CCC(CNCc2ccccc2OC(F)(F)F)CC1 | -13.7 |
| Cc1ccc(NS(=O)(=O)c2cc3c(c(C(=O)O)c2)OCCO3)cc1C | -15.3 |
| COC(=O)CC(c1ccc(OC)c(OC)c1OC)c1c(O)n[nH]c1C (stereo unspecified) | 4.02 |
| Cn1ccnc1C(=O)NCc1cnc2n1CCN(CC1CC1)CC2 | 5.93 |
| c1ccc(CCCN2CCOC(Cn3cccn3)C2)cc1 (stereo unspecified) | 9.11 |
| CC(C1CC1)n1nccc1NC(=O)CN(C)C(=O)OC(C)(C)C (stereo unspecified) | 0.258 |
| COc1cccc(COCC(=O)N2CCCC(n3cccn3)C2)c1 (stereo unspecified) | -0.363 |
| O=C(NCCN1CCCCC1=O)C1CCC(=O)N(C2CCCC2)C1 (stereo unspecified) | -10.8 |
| CCOc1ncccc1CNC(=O)c1csc(Br)c1 | 0.291 |

| SMILES | cytotoxicity at 10 µM [%] |
| --- | --- |
| CCc1noc(C(C)N2CCC(NS(=O)(=O)c3ccccc3)CC2)n1 (stereo unspecified) | 7.87 |
| O=C(c1n[nH]c(=O)c2ccccc12)N1CCCCC1c1ccn[nH]1 (stereo unspecified) | -0.285 |
| CN(C)CCOCC1CN(C(=O)c2cccn2C)Cc2ccnn2C1 (stereo unspecified) | 13.5 |
| Cn1ccc(CN2CCC3(CC2)CC(Nc2cnccn2)CO3)n1 (stereo unspecified) | -2.66 |
| COC(=O)CC1CCN(C(=O)c2ccc(-n3nnnc3C)cc2)CC1 | -6.72 |
| O[C@@H]1CN(c2noc(C3CC3)n2)CC[C@H]1c1ccc2ccccc2c1 | 5.11 |
| CC(C)c1nc(COc2cccc3c2NC(=O)CO3)cs1 | 35.8 |
| Cc1csc(CCNC(=O)C2CCOC2)n1 (stereo unspecified) | -6.17 |
| Cn1ccc2cc(C(=O)N3CCOCC3)ccc21 | 1.91 |
| Cc1cccc(NC(=O)CN(C)C(=O)c2ccc(OC(C)C)nc2)n1 | -8.99 |
| CC(C)COc1cncc(NC(CO)c2ccco2)n1 (stereo unspecified) | -5.08 |
| Cn1cnnc1SCCCNC(=O)Nc1ncccn1 | 0.252 |
| c1ccc(C(CC2CN(Cc3c[nH]cn3)CCO2)c2ccccc2)cc1 (stereo unspecified) | -5.54 |
| COCCN(C)C(=O)c1cc2c(s1)CCN2C(=O)C1CC1 | -7.38 |
| O=C(NCCc1csc(N2CCCC2)n1)N(C1CCCC1)C1CC1 | 10.8 |
| COCC(=O)N1CCCCC1c1ccnc(Nc2cnccn2)n1 (stereo unspecified) | -24.1 |
| Cc1nnc([C@]23COC[C@H]2CN(S(=O)(=O)c2cccnc2)C3)o1 | -97.8 |
| O=C(c1cc(=O)[nH][nH]1)N1CCCC2(CCC(=O)N(C3CCCC3)C2)C1 (stereo unspecified) | 0.988 |
| Cc1cnn(CC2CCCN2Cc2cc(=O)n3cc(C)ccc3n2)c1 (stereo unspecified) | -10.9 |
